# Test results from ChEMBL document CHEMBL1148329, “Synthesis and structure-activity studies on N-[5-(1H-imidazol-4-yl)-5,6,7,8-tetrahydro-1-naphthalenyl]methanesulfonamide, an imidazole-containing alpha(1A)-adrenoceptor agonist” (J Med Chem, 2004).
# Columns and labels:
# [1] = target: T1, Alpha-2A adrenergic receptor (Rattus norvegicus) (UniProt P22909); assay: Efficacy relative to clonidine to constrict tissue containing the alpha-2A adrenergic receptor in rat prostatic vas deferens
# T1 sequence (whole entry): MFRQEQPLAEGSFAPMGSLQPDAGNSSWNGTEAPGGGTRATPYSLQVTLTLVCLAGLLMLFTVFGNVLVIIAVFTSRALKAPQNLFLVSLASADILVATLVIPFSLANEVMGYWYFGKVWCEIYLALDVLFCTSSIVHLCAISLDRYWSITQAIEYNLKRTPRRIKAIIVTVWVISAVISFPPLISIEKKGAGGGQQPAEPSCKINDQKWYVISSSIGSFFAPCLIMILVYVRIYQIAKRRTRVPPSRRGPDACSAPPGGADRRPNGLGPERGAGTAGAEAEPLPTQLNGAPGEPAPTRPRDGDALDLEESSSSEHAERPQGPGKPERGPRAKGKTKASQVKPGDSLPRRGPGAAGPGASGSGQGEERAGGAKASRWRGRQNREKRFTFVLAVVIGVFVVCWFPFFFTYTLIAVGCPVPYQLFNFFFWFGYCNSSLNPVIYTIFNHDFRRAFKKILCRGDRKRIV
# [2] = Selectivity is ratio of efficacy of alpha-2A to that of alpha1A adrenoceptor; type: functional
# [3] = species on record: Rattus norvegicus; assay: Relative affinities for alpha2B and alpha1A receptors
# [4] = target: T2, Alpha-2B adrenergic receptor (Rattus norvegicus, UniProt P19328); assay: In vitro binding affinity towards alpha-2B adrenergic receptor of rat neonatal lung in radioligand binding assay
# T2 sequence (P19328 whole entry): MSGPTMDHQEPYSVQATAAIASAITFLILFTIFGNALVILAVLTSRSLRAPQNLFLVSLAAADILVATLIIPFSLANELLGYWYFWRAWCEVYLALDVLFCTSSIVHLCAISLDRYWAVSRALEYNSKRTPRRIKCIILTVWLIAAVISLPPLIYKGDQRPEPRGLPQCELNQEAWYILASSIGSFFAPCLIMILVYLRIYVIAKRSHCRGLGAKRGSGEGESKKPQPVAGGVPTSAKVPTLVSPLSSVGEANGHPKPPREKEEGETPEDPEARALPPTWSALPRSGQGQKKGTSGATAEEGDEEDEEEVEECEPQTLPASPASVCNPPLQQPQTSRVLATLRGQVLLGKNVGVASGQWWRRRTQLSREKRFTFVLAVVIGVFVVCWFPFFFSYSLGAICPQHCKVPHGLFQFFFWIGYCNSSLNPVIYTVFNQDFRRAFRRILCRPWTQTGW
# [5] = target: T3, Alpha-1B adrenergic receptor (Mesocricetus auratus, UniProt P18841); assay: In vitro binding affinity towards alpha-1B adrenergic receptor of hamster clone in radioligand binding assay; type: single protein
# T3 sequence (P18841 whole entry): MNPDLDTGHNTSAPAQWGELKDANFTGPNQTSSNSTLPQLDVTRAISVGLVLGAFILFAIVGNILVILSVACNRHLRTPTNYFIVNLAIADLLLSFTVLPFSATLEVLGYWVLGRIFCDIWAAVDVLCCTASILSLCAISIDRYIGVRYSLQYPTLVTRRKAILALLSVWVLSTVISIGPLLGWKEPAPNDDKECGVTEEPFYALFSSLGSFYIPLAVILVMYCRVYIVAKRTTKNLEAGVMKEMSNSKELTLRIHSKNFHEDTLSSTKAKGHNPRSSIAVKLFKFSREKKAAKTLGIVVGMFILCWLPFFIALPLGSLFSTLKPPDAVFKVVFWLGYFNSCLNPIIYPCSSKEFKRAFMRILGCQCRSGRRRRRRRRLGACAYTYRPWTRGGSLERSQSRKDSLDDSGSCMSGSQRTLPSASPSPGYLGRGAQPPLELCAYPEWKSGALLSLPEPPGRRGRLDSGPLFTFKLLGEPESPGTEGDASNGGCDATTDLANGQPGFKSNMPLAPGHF
# In short: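 Radioligand binding at α1 subtypes: α1A from rat submaxillary gland, α1B hamster clone, α1D rat clone. Run essentially per an earlier method.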
# [6] = target: T4, Alpha-1A adrenergic receptor (Oryctolagus cuniculus) (UniProt O02824); assay: Efficacy relative to phenylephrine (PE) to constrict tissue containing the alpha-1A adrenergic receptor in rabbit urethra; type: functional, tissue-based
# T4 sequence (whole entry): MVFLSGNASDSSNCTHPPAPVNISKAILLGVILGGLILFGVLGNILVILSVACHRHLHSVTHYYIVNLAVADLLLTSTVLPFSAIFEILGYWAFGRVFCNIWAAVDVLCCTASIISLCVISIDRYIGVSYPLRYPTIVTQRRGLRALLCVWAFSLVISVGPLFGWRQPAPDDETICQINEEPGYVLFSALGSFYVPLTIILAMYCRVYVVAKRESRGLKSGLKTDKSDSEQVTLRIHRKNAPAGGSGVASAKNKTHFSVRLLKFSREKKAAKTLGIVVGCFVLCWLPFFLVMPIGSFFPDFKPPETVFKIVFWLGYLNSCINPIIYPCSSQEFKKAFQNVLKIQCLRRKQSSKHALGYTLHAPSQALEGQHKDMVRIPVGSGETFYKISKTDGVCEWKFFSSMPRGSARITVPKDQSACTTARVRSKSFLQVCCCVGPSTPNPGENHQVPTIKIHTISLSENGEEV
# In short: (§1)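 α1-agonist dose–response curves in isolated tissue: rabbit urethra (α1A), rat spleen (α1B), rat aorta (α1D). Agonist potency and efficacy read from the concentration–response curves.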
# [7] = target: T1, Alpha-2A adrenergic receptor (Rattus norvegicus); assay: Functional agonism to constrict tissue containing alpha-2A adrenergic receptor in rat prostatic vas deferens; type: tissue-based
# [8] = target: Alpha adrenergic receptor 1A and 1D (Rattus norvegicus) (UniProt P23944+P43140); assay: Selectivity is ratio of pKi (binding affinity) of Alpha-1D to that of alpha1A; type: protein assay
# [9] = target: T5, Alpha-1B adrenergic receptor (Rattus norvegicus) (UniProt P15823); assay: Efficacy relative to phenylephrine (PE) constriction of rat spleen containing alpha-1B adrenergic receptor; type: functional, tissue-based
# T5 sequence (whole entry): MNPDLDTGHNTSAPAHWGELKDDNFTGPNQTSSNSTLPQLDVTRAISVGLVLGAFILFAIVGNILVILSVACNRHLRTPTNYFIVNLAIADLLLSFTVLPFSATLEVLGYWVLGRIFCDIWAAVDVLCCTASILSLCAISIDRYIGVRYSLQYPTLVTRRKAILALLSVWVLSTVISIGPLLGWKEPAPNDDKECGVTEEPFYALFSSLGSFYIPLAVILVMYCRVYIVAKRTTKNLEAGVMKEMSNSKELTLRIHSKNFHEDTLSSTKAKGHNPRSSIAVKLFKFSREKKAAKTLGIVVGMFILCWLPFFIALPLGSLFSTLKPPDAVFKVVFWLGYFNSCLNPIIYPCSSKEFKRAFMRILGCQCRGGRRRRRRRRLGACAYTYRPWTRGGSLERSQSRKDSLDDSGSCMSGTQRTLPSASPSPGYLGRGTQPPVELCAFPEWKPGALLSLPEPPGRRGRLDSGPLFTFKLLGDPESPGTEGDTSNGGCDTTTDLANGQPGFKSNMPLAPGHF
# In short: as §1
SMILES,Efficacy [1] [%],Selectivity [2],Selectivity [3],Ki [4] [µM],Ki [5] [µM],Efficacy [6] [%],pD2 [7],Selectivity [8],Efficacy [9] [%]
"O=S(=O)(CC(F)(F)F)Nc1cccc2c1CCCC2c1c[nH]cn1 (single isomer, unassigned; (+))",100,0.14,> 80,> 10,> 10,52,6.59,> 80,–
CN(c1cccc2c1CCCC2c1c[nH]cn1)S(C)(=O)=O (stereo unspecified),100,0.12,4,0.912,> 10,79,7.08,3,–
COc1ccc(OC)c(C(O)CN)c1 (stereo unspecified) [DESGLYMIDODRINE],20,0.001,0.9,1.86,–,133,8.23,0.8,68
O=C(Nc1cccc2c1CCCC2c1c[nH]cn1)C(F)(F)F (stereo unspecified),100,0.1,4,0.661,> 10,118,7.14,20,19
CC(N)C(O)c1ccccc1 (stereo unspecified) [PHENYLPROPANOLAMINE],85,0.03,0.03,0.263,9.55,68,–,1,34
